# Pyk2 oligo antag = blocks oligomerization of human Pyk2 in cells; Q14289; Q293 cells, Pyk2 FERM NanoBiT luminescence; stronger effect = lower value; z-score (the deposit names both 25 µM and 10 µM); 99,000 compounds, 0.83% hits;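 active = Z-score of -3 or lower, scaled per plate to the spread of control and sample wells; inactive = z-score above -3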;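 also: negative z-score means lost luminescence so less FERM oligomerization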
# HIV Rev-RRE inh = inhibitors of HIV-1 Rev-RRE RNA interaction; P05866; AID 704; 97,000 compounds, 0.79% hits; Rev peptide-RRE RNA binding, FRET; inhibition, % at 8 µM;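 active = inhibition above the screen-wide mean plus 3 SD, cut at about 35% in these data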;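 also: 0% = median DMSO wells and 100% = median Neomycin B control wells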
#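 Probe or stimulus: fluorescein-Rev peptide as binding partner; assay system: Cy5-tagged RRE RNA duplex with fluorescein-tagged Rev peptide; timing: 5 min compound–RNA preincubation, then 15 min with peptide, 25 °C; medium: HEPES pH 7.5 buffer with KCl, MgCl2, NaCl and EDTA; signal: fluorescein-to-Cy5 FRET, 480 nm excitation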
# PLK1 kinase inh = blocks human PLK1 kinase activity; inhibition, % at 10 µM; recombinant PLK1 kinase, TR-FRET peptide phosphorylation; AID 619; P53350; 97,000 compounds, 0.53% hits;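 active = inhibition of 50% or more in the single-concentration screen; inactive = inhibition below 50%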;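 also: 0% = DMSO max control and 100% = H-89 dihydrochloride min control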
# Cav32 inh = inhibitors of human Cav3.2 T-type calcium channel; O95180; Cav3.2-expressing cells, Fluo-4 calcium fluorescence FDSS; stronger effect = lower value; B-score at 10 µM; 100,000 compounds, 4% hits; AID 449739;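 active = single-dose well whose peak fluorescence ratio is a statistical outlier from its plate by either plate-standardised score or position-corrected B-score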
# Plk1 PBD FP = Plk1 (human) PBD binding inhibition; 97,000 compounds, 0.13% hits; P53350; Plk1 PBD phosphopeptide binding, fluorescence polarization; inhibition, %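 (tested at about 20 µM)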; in the data active = inhibition above about 34%, passing the limit was not always enough
# FAK inh = inhibitors of human focal adhesion kinase. Q05397. biochemical FAK kinase activity assay. inhibition, %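 (tested at 7 µM)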. 97,000 compounds, 0.84% hits; in the data active = inhibition above about 19%;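 also: 0% = DMSO and 100% = reference compound high control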
# * = called active by the depositor; nt = no result given; [ ] = dose if it differs, or a comment. A selection: hits, their analogues and other compounds. The true share with any hit is near 5.8%.
SMILES,Pyk2 oligo antag,HIV Rev-RRE inh,PLK1 kinase inh,Cav32 inh,Plk1 PBD FP,FAK inh
Cc1csc(C(=O)O)c1-n1cccc1,-0.04,1,55*,-0.32,29,-2
CC[C@H]1CC2CN3CCc4c([nH]c5c([C@H]6C[C@H]7[C@H](CC)CN(C)[C@@H](Cc8c6[nH]c6ccccc86)[C@H]7C(=O)OC)c(OC)ccc45)C(C(=O)OC)(C2)C13,nt,nt,nt,-3.8*,nt,nt
Cc1cc(C)n(C(=O)C2CCCN2S(=O)(=O)c2ccc(Cl)cc2)n1 (stereo unspecified),nt,6,-12,nt,13,-4
Cc1ccc(C2CC(c3cccs3)=NN2C(=O)c2ccc(Br)o2)cc1 (stereo unspecified),-1.4,25,-12,-4*,-20,4
FC(F)(F)c1cc(-c2ccccc2)nc(NCc2cccnc2)n1,-3.4*,7,-6,-1.2,-23,10
CCOC(=O)C1CCCN(CC(=O)Nc2c(C(=O)OC)[nH]c3ccc(Br)cc23)C1 (stereo unspecified),0.82,7,-2,-4.3*,-11,-6
Cc1cc(-c2ccccc2)nc(N(C)NC(=O)c2ccc(Cl)cc2)c1S(C)(=O)=O,-0.84,15,1,0.77,5,0
CCOC(=O)Cn1nnnc1CN(CCc1ccccc1)Cc1cc2cc(CC)ccc2[nH]c1=O,0.15,-2,14,-4.4*,-13,-1
Cc1cccc(CSCCNC(=O)c2ccc(N(C)S(=O)(=O)c3ccccc3)cc2)c1,-0.18,8,-6,-3.9*,-18,-1
O=C(COC(=O)c1n[nH]c2ccccc12)NC(=O)NC1CCCC1,-1.6,10,-4,-1.3,-10,1
Cc1ccc(S(=O)(=O)c2nc(-c3ccccc3)oc2NCc2cccnc2)cc1,-1.7,12,-2,-5.3*,-7,0
COc1nc(-c2ccccc2)c2c(c1C#N)CC(C)(C)OC2,-1.9,9,-3,1.3,6,3
CC1CCCC(NC(=O)CSc2nnnn2C)C1C (stereo unspecified),0.92,1,3,-4.7*,-8,3
CCNc1cc2oc(=O)c(CN3CCOCC3)c(C)c2cc1C,0.93,79*,-8,-0.6,-1,3
Fc1ccccc1CSc1nc2ccccc2[nH]1,1.6,4,-7,nt,3,2
CCN(C(=O)c1ccc(C(C)(C)C)cc1)c1nnc(Cn2nnc3ccccc32)s1,-1.5,3,-1,-8*,-2,-6
CC1(C)CC(=O)C=C(c2cccnc2)C1,nt,nt,nt,0.96,nt,nt
CC1(C)CC(=O)C(C=NCCN2CCN(C(=S)Nc3ccc(F)cc3)CC2)=C(O)C1,1.5,-8,-12,1.1,2,-3
O=C(O)c1sccc1SCc1ccc(Cl)cc1Cl,1.5,0,-21,nt,23,-9
Cc1onc(-c2ccccc2)c1C(=O)N1CC(C)OC(C)C1 (stereo unspecified),-0.74,1,3,0.22,3,-6
CCCc1cc(=O)[nH]c(Nc2ccc(OC)c(Cl)c2)n1,-0.61,21,-7,0.26,8,3
CC1=C(C#N)C(=O)OC(C)(C)C1,0.73,43*,-11,0.035,-6,0
Cc1nc(-c2cccc(S(=O)(=O)N3CCCC(C)C3)c2)cs1 (stereo unspecified),-0.95,1,-4,-2.7,-6,-5
CCOC(=O)C(CC)Sc1nnc(COc2ccc(C)cc2)n1-c1ccccc1 (stereo unspecified),-0.24,-4,-14,-7.3*,5,4
c1coc(CNc2ncnc3nc[nH]c23)c1,nt,nt,nt,0.3,nt,nt
SMILES,Pyk2 oligo antag,HIV Rev-RRE inh,PLK1 kinase inh,Cav32 inh,Plk1 PBD FP,FAK inh
CCc1nnc(NC(=O)CSc2nc(C)c3c(c2C#N)CCCC3)s1,-3.4*,6,-19,-0.88,4,0
CC(C)NC(=O)[C@@H]1C[C@@]1(C)[C@@H](NC(=O)OCc1ccccc1)c1ccccc1,nt,nt,nt,0.19,nt,nt
Cc1nnc(NC(=O)c2sc3nc(-c4cccs4)cc(C(F)(F)F)c3c2N)s1,-2.9,99*[fluorescence artefact?],-42,-2.8,-104,16
c1coc(-c2nnc3sc(-c4cccs4)nn23)c1,0.38,8,10,-0.43,-6,2
Cc1[nH]c2ccccc2c1SCCN,nt,1,-20,-0.45,0,-1
CC(=O)C1=C(O)C(=O)N(c2cc(C(C)(C)C)on2)C1c1ccc(Br)cc1 (stereo unspecified),0.65,nt,nt,-5.9*,nt,nt
CC(C)NC(=O)c1ccc(C2SCC(=O)N2Cc2ccccc2)cc1 (stereo unspecified),-0.54,0,-11,0.79,8,-2
COc1ccc(-c2ccc(C3C(C#N)=C(N)Oc4n[nH]c(C)c43)o2)cc1 (stereo unspecified),0.09,52*,36,0.26,-13,5
COC(=O)C1C2C=CC3(CN(C(C)C)C(=O)C13)O2 (stereo unspecified),nt,10,55*,-0.34,13,4
C=CCN1C(=O)N(/C=C/C)c2cccc3cccc1c23,-3.7*,15,2,-5*,-5,8
C/C(NC1CCCCC1)=C(/C#N)C(=O)NCCN1CCOCC1,0.51,7,-8,0.13,30,-3
COc1ccc(Cl)cc1NC(=O)CN(C)C1CCCCC1,-0.62,8,-4,-1.4,-15,1
Cc1sc2nc(SCc3nnc(-c4cccs4)o3)n(C3CCCC3)c(=O)c2c1C,-0.51,13,-8,-3.5,-11,5
COc1ccc(-n2c(Cc3cccn3C)nnc2SCC(=O)N2CCCc3ccccc32)cc1,0.3,5,-9,-2.4,2,7
O=C(Nc1ccc(N2CCCC2)cc1)c1cccc(F)c1,-0.58,3,-3,-5.7*,-7,6
COC(=O)c1cc(NC(=O)Cn2c(=O)cnc3ccccc32)cc(C(=O)OC)c1,-2.1,15,-12,0.088,-4,-1
CSc1nnc(-c2sc3cc(C(F)(F)F)cnc3c2-c2ccccc2)n1C,-3.1*,4,-11,2.1,9,1
COc1ccc(C(c2nnnn2Cc2cccs2)N2CCN(c3ccccc3F)CC2)cc1 (stereo unspecified),-3.9*,11,-9,-3.4*,7,8
COc1ccc(OC)c(S(=O)(=O)N2CCC(C(=O)Nc3ccc(C)c(C)c3)CC2)c1,-2.5,11,-4,-7.2*,10,-2
CCCCCCCn1c(=N)n(CC(=O)c2ccco2)c2ccccc21,1.3,1,-6,-2.6*,12,-1
CCOc1ccc(S(=O)(=O)N2CCCC2)cc1,0.61,5,-5,0.3,-18,0
Cc1cc(N2CCN(c3ccccc3)CC2)n2cc(-c3ccccc3)nc2n1,-0.29,7,-8,-0.21,-30,-13
S=C1NNC2(NN1)C1CC3CC(C1)CC2C3,0.9,6,56*,0.51,-7,-2
CC(NC(=O)CCC1COc2ccccc2O1)c1ccccc1 (stereo unspecified),-0.11,7,-5,1.3,25,2
